The values below come from ChEMBL document CHEMBL4706643 (J Med Chem, 2021).

By IC50 is commonly meant the concentration that gives 50% inhibition.

SMILES strings stand for the structures.

One data set relates to Hepatitis B virus. Kind of data set: Antiviral activity against HBV infected in human HepG2-NTCP cells assessed as reduction in HBeAg secretion cells inoculated with virus for 4 hrs at room temperature and 37 degree C for 24 hrs followed inoculum changed with PMM medium for every 2 days until day 5 post infection by ELISA. In kind it is functional, organism-based. (ELISA stands for enzyme-linked immunosorbent assay.)

The nature of data set [1]: Intrinsic clearance in rat liver microsomes at 1 uM preincubated for 5 mins followed by NADPH addition and measured upto 60 mins by LC-MS analysis. The conditions noted are these: time 65 min, read-out: CLH. The data set is classed as ADME, Microsome. Background: Microsomes from liver hold many membrane-bound enzymes, among them those of drug oxidation.
Data set [2] is described as follows: Intrinsic clearance in mouse liver microsomes at 1 uM preincubated for 5 mins followed by NADPH addition and measured upto 60 mins by LC-MS analysis. The conditions noted are these: read-out: CLH. In kind it is ADME, Microsome. The procedure, abridged:
(§1)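 Human or mouse liver microsomes, final 1 mg/mL in 0.05 M phosphate buffer pH 7.4; compound final 1 μM, preincubated 37 °C 5 min, started with 1 mM NADPH; sampled at 0, 5, 15, 30, 60 min, methanol quench, −20 °C 1 h, centrifuged, supernatant by LC–MS.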

Data set [3] is described as follows: Intrinsic clearance in human liver microsomes at 1 uM preincubated for 5 mins followed by NADPH addition and measured upto 60 mins by LC-MS analysis. In kind it is ADME, Microsome. The conditions noted are these: read-out: CLH. The procedure, abridged: as §1

`CC[C@@H]1NC(=O)[C@H]([C@@H]2O[C@@H](Sc3cccc(OCc4ccc(F)cc4C)c3)C[C@H]2C)N(C)C(=O)[C@H](C(C)C)N(C)C(=O)[C@H](CC(C)C)N(C)C(=O)[C@H](CC(C)C)N(C)C(=O)[C@@H](C)NC(=O)[C@H](C)NC(=O)[C@H](CC(C)C)N(C)C(=O)[C@H](C(C)C)NC(=O)[C@H](CC(C)C)N(C)C(=O)CN(C)C1=O`: the IC50 in the data set with Hepatitis B virus came out at 122 nM. In addition, the microsomal CLint at 1 µM is 0.8 µL/min/mg in data set [1] and 7.1 µL/min/mg in data set [2].

As to `CC[C@@H]1NC(=O)[C@H]([C@@H]2O[C@@H](Sc3ccc(OC)cc3)C[C@H]2C)N(C)C(=O)[C@H](C(C)C)N(C)C(=O)[C@H](CC(C)C)N(C)C(=O)[C@H](CC(C)C)N(C)C(=O)[C@@H](C)NC(=O)[C@H](C)NC(=O)[C@H](CC(C)C)N(C)C(=O)[C@H](C(C)C)NC(=O)[C@H](CC(C)C)N(C)C(=O)CN(C)C1=O`, the IC50 in the data set with Hepatitis B virus came out at 990 nM.

On to `CC[C@@H]1NC(=O)[C@H]([C@@H]2O[C@@H](Oc3cc(OC)cc(OC)c3)C[C@H]2C)N(C)C(=O)[C@H](C(C)C)N(C)C(=O)[C@H](CC(C)C)N(C)C(=O)[C@H](CC(C)C)N(C)C(=O)[C@@H](C)NC(=O)[C@H](C)NC(=O)[C@H](CC(C)C)N(C)C(=O)[C@H](C(C)C)NC(=O)[C@H](CC(C)C)N(C)C(=O)CN(C)C1=O`, for which the IC50 in the data set with Hepatitis B virus was 689 nM.

For the compound `CC[C@@H]1NC(=O)[C@H]([C@@H]2OC(C(C)=O)C[C@H]2C)N(C)C(=O)[C@H](C(C)C)N(C)C(=O)[C@H](CC(C)C)N(C)C(=O)[C@H](CC(C)C)N(C)C(=O)[C@@H](C)NC(=O)[C@H](C)NC(=O)[C@H](CC(C)C)N(C)C(=O)[C@H](C(C)C)NC(=O)[C@H](CC(C)C)N(C)C(=O)CN(C)C1=O` (stereo partly drawn), the half-inhibitory concentration (IC50) in the data set with Hepatitis B virus was > 10000 nM.

Regarding `CC[C@@H]1NC(=O)[C@H]([C@@H]2O[C@@H](Oc3cccc(OCc4ccccc4)c3)C[C@H]2C)N(C)C(=O)[C@H](C(C)C)N(C)C(=O)[C@H](CC(C)C)N(C)C(=O)[C@H](CC(C)C)N(C)C(=O)[C@@H](C)NC(=O)[C@H](C)NC(=O)[C@H](CC(C)C)N(C)C(=O)[C@H](C(C)C)NC(=O)[C@H](CC(C)C)N(C)C(=O)CN(C)C1=O`, the IC50 in the data set on Hepatitis B virus is 344 nM.

On to `CC[C@@H]1NC(=O)[C@H]([C@@H]2O[C@@H](Sc3cccc(N(C)CC)c3)C[C@H]2C)N(C)C(=O)[C@H](C(C)C)N(C)C(=O)[C@H](CC(C)C)N(C)C(=O)[C@H](CC(C)C)N(C)C(=O)[C@@H](C)NC(=O)[C@H](C)NC(=O)[C@H](CC(C)C)N(C)C(=O)[C@H](C(C)C)NC(=O)[C@H](CC(C)C)N(C)C(=O)CN(C)C1=O`, for which the 50% inhibitory concentration (IC50) in the data set on Hepatitis B virus was found to be 206 nM.

Regarding `CC[C@@H]1NC(=O)[C@H]([C@@H]2O[C@@H](Sc3cccc(OCCc4ccccc4)c3)C[C@H]2C)N(C)C(=O)[C@H](C(C)C)N(C)C(=O)[C@H](CC(C)C)N(C)C(=O)[C@H](CC(C)C)N(C)C(=O)[C@@H](C)NC(=O)[C@H](C)NC(=O)[C@H](CC(C)C)N(C)C(=O)[C@H](C(C)C)NC(=O)[C@H](CC(C)C)N(C)C(=O)CN(C)C1=O`, the IC50 in the data set with Hepatitis B virus was determined as 354 nM.

Consider `CC[C@@H]1NC(=O)[C@H]([C@@H]2O[C@@H](Sc3ccc(Cl)c(OCc4ccccc4)c3)C[C@H]2C)N(C)C(=O)[C@H](C(C)C)N(C)C(=O)[C@H](CC(C)C)N(C)C(=O)[C@H](CC(C)C)N(C)C(=O)[C@@H](C)NC(=O)[C@H](C)NC(=O)[C@H](CC(C)C)N(C)C(=O)[C@H](C(C)C)NC(=O)[C@H](CC(C)C)N(C)C(=O)CN(C)C1=O`, for which the IC50 in the data set on Hepatitis B virus was 215 nM.

Take `CC[C@@H]1NC(=O)[C@H]([C@@H]2O[C@@H](Sc3nccc(C(F)(F)F)n3)C[C@H]2C)N(C)C(=O)[C@H](C(C)C)N(C)C(=O)[C@H](CC(C)C)N(C)C(=O)[C@H](CC(C)C)N(C)C(=O)[C@@H](C)NC(=O)[C@H](C)NC(=O)[C@H](CC(C)C)N(C)C(=O)[C@H](C(C)C)NC(=O)[C@H](CC(C)C)N(C)C(=O)CN(C)C1=O`: in the data set on Hepatitis B virus, the IC50 was determined as 4960 nM.

In the case of `CC[C@@H]1NC(=O)[C@H]([C@@H]2O[C@@H](Sc3cccc(OCc4ccc(F)cc4Cl)c3)C[C@H]2C)N(C)C(=O)[C@H](C(C)C)N(C)C(=O)[C@H](CC(C)C)N(C)C(=O)[C@H](CC(C)C)N(C)C(=O)[C@@H](C)NC(=O)[C@H](C)NC(=O)[C@H](CC(C)C)N(C)C(=O)[C@H](C(C)C)NC(=O)[C@H](CC(C)C)N(C)C(=O)CN(C)C1=O`, the IC50 in the data set on Hepatitis B virus stood at 403 nM.

With `CC[C@@H]1NC(=O)[C@H]([C@@H]2O[C@@H](Sc3cccc(OCc4cccnc4)c3)C[C@H]2C)N(C)C(=O)[C@H](C(C)C)N(C)C(=O)[C@H](CC(C)C)N(C)C(=O)[C@H](CC(C)C)N(C)C(=O)[C@@H](C)NC(=O)[C@H](C)NC(=O)[C@H](CC(C)C)N(C)C(=O)[C@H](C(C)C)NC(=O)[C@H](CC(C)C)N(C)C(=O)CN(C)C1=O`, the IC50 in the data set on Hepatitis B virus is 269 nM.

Regarding `CC[C@@H]1NC(=O)[C@H]([C@@H]2OC(C(C)C)C[C@H]2C)N(C)C(=O)[C@H](C(C)C)N(C)C(=O)[C@H](CC(C)C)N(C)C(=O)[C@H](CC(C)C)N(C)C(=O)[C@@H](C)NC(=O)[C@H](C)NC(=O)[C@H](CC(C)C)N(C)C(=O)[C@H](C(C)C)NC(=O)[C@H](CC(C)C)N(C)C(=O)CN(C)C1=O` (stereo partly drawn), in the data set with Hepatitis B virus, the half-inhibitory concentration (IC50) is > 10000 nM.

In the case of `CC[C@@H]1NC(=O)[C@H]([C@@H]2O[C@@H](Sc3cc(Cl)cc(OC)c3)C[C@H]2C)N(C)C(=O)[C@H](C(C)C)N(C)C(=O)[C@H](CC(C)C)N(C)C(=O)[C@H](CC(C)C)N(C)C(=O)[C@@H](C)NC(=O)[C@H](C)NC(=O)[C@H](CC(C)C)N(C)C(=O)[C@H](C(C)C)NC(=O)[C@H](CC(C)C)N(C)C(=O)CN(C)C1=O`, in the data set on Hepatitis B virus, the IC50 was 116 nM. Moreover, the values for the microsomal CLint at 1 µM in data set [3] and in data set [2] were 4.2 µL/min/mg and 2.2 µL/min/mg, respectively.

In the case of `C=C(C)C1C[C@@H](C)[C@H]([C@H]2C(=O)N[C@@H](CC)C(=O)N(C)CC(=O)N(C)[C@@H](CC(C)C)C(=O)N[C@@H](C(C)C)C(=O)N(C)[C@@H](CC(C)C)C(=O)N[C@@H](C)C(=O)N[C@H](C)C(=O)N(C)[C@@H](CC(C)C)C(=O)N(C)[C@@H](CC(C)C)C(=O)N(C)[C@@H](C(C)C)C(=O)N2C)O1` (stereo partly drawn), the IC50 with Hepatitis B virus is > 10000 nM.

With `CC[C@@H]1NC(=O)[C@H]([C@@H]2O[C@H](Oc3cccc(OCc4ccccc4)c3)C[C@H]2C)N(C)C(=O)[C@H](C(C)C)N(C)C(=O)[C@H](CC(C)C)N(C)C(=O)[C@H](CC(C)C)N(C)C(=O)[C@@H](C)NC(=O)[C@H](C)NC(=O)[C@H](CC(C)C)N(C)C(=O)[C@H](C(C)C)NC(=O)[C@H](CC(C)C)N(C)C(=O)CN(C)C1=O`, in the data set with Hepatitis B virus, the IC50 came to 681 nM.

Turning to `CC[C@@H]1NC(=O)[C@H]([C@@H]2O[C@H](Sc3ccc(OC)cc3)C[C@H]2C)N(C)C(=O)[C@H](C(C)C)N(C)C(=O)[C@H](CC(C)C)N(C)C(=O)[C@H](CC(C)C)N(C)C(=O)[C@@H](C)NC(=O)[C@H](C)NC(=O)[C@H](CC(C)C)N(C)C(=O)[C@H](C(C)C)NC(=O)[C@H](CC(C)C)N(C)C(=O)CN(C)C1=O`, the IC50 with Hepatitis B virus amounted to 1700 nM.

For the compound `CCCOc1cccc(S[C@H]2C[C@@H](C)[C@H]([C@H]3C(=O)N[C@@H](CC)C(=O)N(C)CC(=O)N(C)[C@@H](CC(C)C)C(=O)N[C@@H](C(C)C)C(=O)N(C)[C@@H](CC(C)C)C(=O)N[C@@H](C)C(=O)N[C@H](C)C(=O)N(C)[C@@H](CC(C)C)C(=O)N(C)[C@@H](CC(C)C)C(=O)N(C)[C@@H](C(C)C)C(=O)N3C)O2)c1`, the IC50 in the data set with Hepatitis B virus is 223 nM.

For the compound `CC[C@@H]1NC(=O)[C@H]([C@@H]2O[C@@H](Sc3cccc(NC)c3)C[C@H]2C)N(C)C(=O)[C@H](C(C)C)N(C)C(=O)[C@H](CC(C)C)N(C)C(=O)[C@H](CC(C)C)N(C)C(=O)[C@@H](C)NC(=O)[C@H](C)NC(=O)[C@H](CC(C)C)N(C)C(=O)[C@H](C(C)C)NC(=O)[C@H](CC(C)C)N(C)C(=O)CN(C)C1=O`, the IC50 in the data set on Hepatitis B virus is 1200 nM.

Take `CC[C@@H]1NC(=O)[C@H]([C@@H]2O[C@@H](Sc3cccc(OCc4ccc(=O)n(C)c4)c3)C[C@H]2C)N(C)C(=O)[C@H](C(C)C)N(C)C(=O)[C@H](CC(C)C)N(C)C(=O)[C@H](CC(C)C)N(C)C(=O)[C@@H](C)NC(=O)[C@H](C)NC(=O)[C@H](CC(C)C)N(C)C(=O)[C@H](C(C)C)NC(=O)[C@H](CC(C)C)N(C)C(=O)CN(C)C1=O`: in the data set with Hepatitis B virus, the IC50 was determined as 480 nM.

For `CC[C@@H]1NC(=O)C([C@@H]2OC(O)C[C@H]2C)N(C)C(=O)[C@H](C(C)C)N(C)C(=O)[C@H](CC(C)C)N(C)C(=O)[C@H](CC(C)C)N(C)C(=O)[C@@H](C)NC(=O)[C@H](C)NC(=O)[C@H](CC(C)C)N(C)C(=O)[C@H](C(C)C)NC(=O)[C@H](CC(C)C)N(C)C(=O)CN(C)C1=O` (stereo partly drawn), in the data set with Hepatitis B virus, the IC50 was determined as 11900 nM.

`CC[C@@H]1NC(=O)[C@H]([C@@H]2O[C@@H](Sc3cccc(OC)c3)C[C@H]2C)N(C)C(=O)[C@H](C(C)C)N(C)C(=O)[C@H](CC(C)C)N(C)C(=O)[C@H](CC(C)C)N(C)C(=O)[C@@H](C)NC(=O)[C@H](C)NC(=O)[C@H](CC(C)C)N(C)C(=O)[C@H](C(C)C)NC(=O)[C@H](CC(C)C)N(C)C(=O)CN(C)C1=O`: the half-maximal inhibitory concentration (IC50) with Hepatitis B virus is 530 nM.

Take `CC[C@@H]1NC(=O)[C@H]([C@@H]2O[C@H](Sc3cccc(OCc4ccccc4)c3)C[C@H]2C)N(C)C(=O)[C@H](C(C)C)N(C)C(=O)[C@H](CC(C)C)N(C)C(=O)[C@H](CC(C)C)N(C)C(=O)[C@@H](C)NC(=O)[C@H](C)NC(=O)[C@H](CC(C)C)N(C)C(=O)[C@H](C(C)C)NC(=O)[C@H](CC(C)C)N(C)C(=O)CN(C)C1=O`: the results for the microsomal CLint at 1 µM in data set [3], in data set [1] and in data set [2] were 7.7 µL/min/mg, 3 µL/min/mg and 2.1 µL/min/mg, respectively.
